# Article PMC4716540 (British Journal of Cancer, 2015)
# “And” between values parts separate entries of the source, which are not always exact repeats. Identical values can stand only once.
# What was measured:
# Hsp90 = conditions: ref Nakashima et al, 2010; Ishii et al, 2012; cited from earlier work
# [1] = test system: relapsed/refractory MM and NHL; experiment: Tumour response by standard criteria for MM and NHL; type: in vivo, human; conditions: for Duration of sustained SD: one patient
# In short: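 Best tumour response was assessed over all cycles of single-agent treatment. The agent was given by 1-h IV infusion on days 1–5 of each 14-day cycle, at 14–176 mg m⁻². Treatment continued for up to 12 months or until progression, unacceptable toxicity or withdrawal. Intrapatient escalation was allowed after at least two cycles. Chemotherapy, radiotherapy and corticosteroids were excluded. Responses were summarised descriptively by dose level.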
# [2] = Plasma pharmacokinetics of KW-2478; type: in vivo, human
# primary myeloma cells = conditions: in the presence of bone marrow stromal cells; ref Juliger et al, 2008; cited from earlier work
# [3] = test system: in vitro and in vivo models, including primary MM patient samples; conditions: ref Nakashima et al, 2010, Ishii et al, 2012; cited from earlier work
# [4] = 25 evaluable patients, all doses
# [5] = 14 mg m^–2 iv, day 1, n=3, mean±s.d.
# [6] = 14 mg m^–2 iv, day 5, n=3, mean±s.d.
# [7] = 28 mg m^–2 iv, day 1, n=3, mean±s.d.
# [8] = 28 mg m^–2 iv, day 5, n=3, mean±s.d.
# [9] = 47 mg m^–2 iv, day 1, n=3, mean±s.d.
# [10] = 47 mg m^–2 iv, day 5, n=2, mean±s.d.
# [11] = 71 mg m^–2 iv, day 1, n=3, mean±s.d.
# [12] = 71 mg m^–2 iv, day 5, n=2, mean±s.d.
# [13] = 99 mg m^–2 iv, day 1, n=3, mean±s.d.
# [14] = 99 mg m^–2 iv, day 5, n=3, mean±s.d.
# [15] = 132 mg m^–2 iv, day 1, n=6, mean±s.d.
# [16] = 132 mg m^–2 iv, day 5, n=6, mean±s.d.
# [17] = 176 mg m^–2 iv, day 1, n=6, mean±s.d.
# [18] = 176 mg m^–2 iv, day 5, n=5, mean±s.d.
structure (smiles),measurement,setting,value
CCc1c(O)cc(O)c(C(=O)c2ccc(OCCN3CCOCC3)c(OC)c2)c1CC(=O)N(CCOC)CCOC [KW-2478],Binding affinity to Hsp90,Hsp90,high binding affinity
same,"Progressive disease, MM patients",[1]; 21 evaluable MM patients,4.8%
same,"Stable disease (SD), MM patients",[1]; 21 evaluable MM patients,95.2%
same,Evaluable patients with stable disease (disease stabilisation rate),[1]; [4],96%
same,Overall disease control rate,[1]; [4],96.0%
same,Patients with SD lasting ⩾3 months,[1]; all doses,Eight
same,Patients with SD lasting ⩾6 months (free of disease progression),[1]; all doses,five
same,Complete or partial responses,[1]; best tumour response over all cycles,No patients achieved complete or partial responses
same,"Stable disease (SD), NHL patients",[1]; four evaluable NHL patients,100%
same,Duration of response,"[1]; individual patient, MM, 99 mg m^–2",3.1 months
same,Duration of response,"[1]; individual patient, NHL, 99 mg m^–2",1.5 months
same,Duration of response,"[1]; individual patient, NHL, 176 mg m^–2",1.3 months
same,Duration of response,"[1]; individual patients, MM, 14 mg m^–2",1 months and 1.4 months
same,Duration of response,"[1]; individual patients, MM, 28 mg m^–2",11.3 months and 0.8 months and 1.8 months
same,Duration of response,"[1]; individual patients, MM, 47 mg m^–2",1.3 months and 1 months
same,Duration of response,"[1]; individual patients, MM, 71 mg m^–2",1.1 months and 5.1 months
same,Duration of response,"[1]; individual patients, MM, 132 mg m^–2",1.4 months and 8.8 months and 12.9 months
same,Duration of response,"[1]; individual patients, MM, 176 mg m^–2",3.5 months and 1.3 months and 11.9 months and 2 months
same,Duration of response,"[1]; individual patients, NHL, 132 mg m^–2",1.4 months and 8.2 months
same,Duration of sustained SD,[1]; 132 mg m^–2 cohort,12.9 months
same,Duration of sustained SD,[1]; 176 mg m^–2 cohort,11.9 months
same,AUC0–t,[2]; [5],819±403 ng h^–1 ml^–1
same,AUC0–∞,[2]; [5],992±497 ng h^–1 ml^–1
same,CL (total plasma clearance),[2]; [5],28.9±11.1 l h^–1
same,Cmax,[2]; [5],645±306 ng ml^–1
same,kel (elimination rate constant),[2]; [5],0.11 ± 0.01 h⁻¹
same,t½ (terminal half-life),[2]; [5],6.05 ± 0.37 h
same,AUC0–t,[2]; [6],844±445 ng h^–1 ml^–1
same,Cmax,[2]; [6],656±342 ng ml^–1
same,AUC0–t,[2]; [7],1935±848 ng h^–1 ml^–1
same,AUC0–∞,[2]; [7],2353±1117 ng h^–1 ml^–1
same,CL (total plasma clearance),[2]; [7],23.1±15.9 l h^–1
same,Cmax,[2]; [7],1620±556 ng ml^–1
same,kel (elimination rate constant),[2]; [7],0.11 ± 0.02 h⁻¹
same,t½ (terminal half-life),[2]; [7],6.48 ± 0.96 h
same,AUC0–t,[2]; [8],1639±768 ng h^–1 ml^–1
same,Cmax,[2]; [8],1320±531 ng ml^–1
same,AUC0–t,[2]; [9],2325±652 ng h^–1 ml^–1
same,AUC0–∞,[2]; [9],2758±891 ng h^–1 ml^–1
same,CL (total plasma clearance),[2]; [9],34.9±8.35 l h^–1
same,Cmax,[2]; [9],1990±236 ng ml^–1
same,kel (elimination rate constant),[2]; [9],0.11 ± 0.01 h⁻¹
same,t½ (terminal half-life),[2]; [9],6.60 ± 0.69 h
same,AUC0–t,[2]; [10],2334±532 ng h^–1 ml^–1
same,Cmax,[2]; [10],1705±785 ng ml^–1
same,AUC0–t,[2]; [11],2798±432 ng h^–1 ml^–1
same,AUC0–∞,[2]; [11],3197±400 ng h^–1 ml^–1
same,CL (total plasma clearance),[2]; [11],43.0±6.80 l h^–1
same,Cmax,[2]; [11],2620±585 ng ml^–1
same,kel (elimination rate constant),[2]; [11],0.11 ± 0.02 h⁻¹
same,t½ (terminal half-life),[2]; [11],6.29 ± 0.93 h
same,AUC0–t,[2]; [12],3681±497 ng h^–1 ml^–1
same,Cmax,[2]; [12],2675±49.5 ng ml^–1
same,AUC0–t,[2]; [13],4220±1251 ng h^–1 ml^–1
same,AUC0–∞,[2]; [13],4826±1504 ng h^–1 ml^–1
same,CL (total plasma clearance),[2]; [13],42.7±12.5 l h^–1
same,Cmax,[2]; [13],3400±876 ng ml^–1
same,kel (elimination rate constant),[2]; [13],0.12 ± 0.003 h⁻¹
same,t½ (terminal half-life),[2]; [13],5.83 ± 0.14 h
same,AUC0–t,[2]; [14],3673±932 ng h^–1 ml^–1
same,Cmax,[2]; [14],2977±610 ng ml^–1
same,AUC0–t,[2]; [15],6910±1864 ng h^–1 ml^–1
same,CL (total plasma clearance),[2]; [15],35.0±9.99 l h^–1
same,Cmax,[2]; [15],5410±1622 ng ml^–1
same,kel (elimination rate constant),[2]; [15],0.12 ± 0.01 h⁻¹
same,t½ (terminal half-life),[2]; [15],5.71 ± 0.61 h
same,AUC0–t,[2]; [16],7262±1331 ng h^–1 ml^–1
same,Cmax,[2]; [16],5972±940 ng ml^–1
same,CL (total plasma clearance),[2]; [17],32.8±10.7 l h^–1
same,Cmax,[2]; [17],6838±1961 ng ml^–1
same,kel (elimination rate constant),[2]; [17],0.13 ± 0.01 h⁻¹
same,t½ (terminal half-life),[2]; [17],5.43 ± 0.39 h
same,AUC0–t,[2]; [18],8355±2496 ng h^–1 ml^–1
same,Cmax,[2]; [18],6062±1411 ng ml^–1
same,"Mean t½, range across dose levels",[2]; 14–176 mg m^–2,5.4 to 6.6 h
same,"Total CL, range of means across dose levels",[2]; 14–176 mg m^–2,23.1–43.0 l h^–1
same,Manner of plasma concentration decline,"[2]; after end of infusion, rapid distribution phase and slower elimination phase",biphasic
same,Mean Cmax and AUC values in relation to dose,[2]; days 1 and 5,increased linearly in relation to dose
same,"Accumulation from days 1 to 5 (Cmax, AUC)",[2]; once daily days 1–5,no relevant accumulation
same,Terminal half-life,"[2]; plasma, iv infusion over 1 h",~6 h
same,Activity against primary myeloma cells,primary myeloma cells,retained
same,Antitumour activity,[3],potent antitumour activity
